Activity calls are given as the source filed them. How the calls were made is not given here.
Biological target: Metabotropic glutamate receptor 5 (Rattus norvegicus) (UniProt P31424)
Experiment: [3H]methoxyPEPy displacement at rat mGlu5 – biochemical, HEK293A membranes, three-point Ki (AID 652191)
Settings: rmGlu5 HEK293A membranes
Method in brief: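 Test system: rat mGlu5 HEK293A cell membranes; quantity: 50 µg membranes per well; buffer or medium: HBSS with HEPES and probenecid, pH 7.4; probe or stimulus: 2 nM [3H]methoxyPEPy; incubation: 1 h shaking incubation of membranes, radioligand and compound, room temperature; detection: Filtration separating bound radioligand, then scintillation counting; measure: radioligand displacement by compound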

Sequence of Metabotropic glutamate receptor 5 (Rattus norvegicus) (P31424 whole entry, looked up): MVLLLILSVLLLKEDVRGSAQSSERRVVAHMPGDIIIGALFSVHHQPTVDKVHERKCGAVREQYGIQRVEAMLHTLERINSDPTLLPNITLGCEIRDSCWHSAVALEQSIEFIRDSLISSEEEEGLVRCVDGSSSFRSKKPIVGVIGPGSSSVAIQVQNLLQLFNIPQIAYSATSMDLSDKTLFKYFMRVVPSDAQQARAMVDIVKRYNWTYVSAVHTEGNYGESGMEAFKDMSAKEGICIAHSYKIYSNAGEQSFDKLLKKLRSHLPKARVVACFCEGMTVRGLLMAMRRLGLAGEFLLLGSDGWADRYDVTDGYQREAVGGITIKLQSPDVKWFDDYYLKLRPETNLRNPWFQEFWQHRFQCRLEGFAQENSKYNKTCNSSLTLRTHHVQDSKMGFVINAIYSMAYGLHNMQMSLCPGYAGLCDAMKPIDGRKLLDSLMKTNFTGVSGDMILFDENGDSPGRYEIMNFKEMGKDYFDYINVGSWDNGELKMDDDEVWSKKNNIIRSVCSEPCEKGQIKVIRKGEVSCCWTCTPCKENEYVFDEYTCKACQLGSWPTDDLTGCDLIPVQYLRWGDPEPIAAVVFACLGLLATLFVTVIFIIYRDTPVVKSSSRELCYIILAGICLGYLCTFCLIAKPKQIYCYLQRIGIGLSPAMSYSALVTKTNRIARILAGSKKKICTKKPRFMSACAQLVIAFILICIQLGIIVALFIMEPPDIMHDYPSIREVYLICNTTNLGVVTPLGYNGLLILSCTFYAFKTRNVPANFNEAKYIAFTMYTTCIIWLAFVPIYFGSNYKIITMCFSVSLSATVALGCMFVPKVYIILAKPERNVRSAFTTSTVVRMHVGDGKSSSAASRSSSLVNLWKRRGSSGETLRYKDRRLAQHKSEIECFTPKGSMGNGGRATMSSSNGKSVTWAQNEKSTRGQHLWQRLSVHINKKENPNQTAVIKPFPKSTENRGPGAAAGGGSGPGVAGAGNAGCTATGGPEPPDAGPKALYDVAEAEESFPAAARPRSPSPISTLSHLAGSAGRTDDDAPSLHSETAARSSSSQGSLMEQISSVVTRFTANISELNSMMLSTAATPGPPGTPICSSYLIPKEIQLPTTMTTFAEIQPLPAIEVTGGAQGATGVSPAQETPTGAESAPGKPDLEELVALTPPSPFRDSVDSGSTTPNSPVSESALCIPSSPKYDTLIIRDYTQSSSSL

| Ki | Compound |
| --- | --- |
| 10 nM | O=C(c1ccc(C#Cc2cccc(F)c2)cn1)N1CCCCC1 |
| 10 nM | O=C(c1ccc(C#Cc2cccc(F)c2)cn1)N1CC2CC2C1 (stereo not drawn) |
| inactive | O=C(c1ccc(C#Cc2cccc(F)c2)cn1)N1CC(O)(c2ccccc2)C1 |
| 4.83 nM | CC1CCN1C(=O)c1ccc(C#Cc2cccc(F)c2)cn1 (stereo not drawn) |
| 40 nM | O=C(c1ccc(C#Cc2cccc(F)c2)cn1)N1CCC1 |
| inactive | O=C(c1ccc(C#Cc2cccc(F)c2)cn1)N1CCC(O)CC1 |
| inactive | O=C(c1ccc(C#Cc2cccc(F)c2)nc1)N1CCC1 |
| 3.82 nM | O=C(c1ccc(C#Cc2cccc(F)c2)cn1)N1CCCCCC1 |
| 70 nM | O=C(c1ccc(C#Cc2cccc(F)c2)cn1)N1CC(F)C1 |
| 10 nM | O=C(c1ccc(C#Cc2cccc(F)c2)cn1)N1CCC(F)(F)C1 |
| 70 nM | O=C(c1ccc(C#Cc2cccc(F)c2)cn1)N1CCOCC1 |
| inactive | CNC(=O)c1ccc(C#Cc2cccc(F)c2)cc1 |
| inactive | O=C(c1ccc(C#Cc2cccc(F)c2)cc1)N1CCOCC1 |
| 20 nM | O=C(c1ccc(C#Cc2cccc(F)c2)cn1)N1CCCC1 |
| inactive | O=C(c1ccc(C#Cc2cccc(F)c2)nc1)N1CCOCC1 |
| 40 nM | O=C(c1ccc(C#Cc2cccc(F)c2)cc1)N1CCC1 |
| 4.42 nM | O=C(c1ccc(C#Cc2cccc(F)c2)cn1)N1CCC(F)(F)CC1 |
| inactive | CNC(=O)c1ccc(C#Cc2cccc(F)c2)cn1 |
